Compound activity as filed in PubChem BioAssay.
HTRA1 inhibitor: HTRA1 serine protease inhibitors, primary screen, biochemical, fluorescence polarization, HTS | recombinant HTRA1, FP-rhodamine activity-based probe | Q92743 | actives 0.5% (n = 340,000) | inhibition, % at 5.96 µM; in the data active means inhibition above about 36%;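 further: 0% = enzyme with DMSO and 100% = wells lacking enzyme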
Target sequence (Q92743 whole entry, looked up): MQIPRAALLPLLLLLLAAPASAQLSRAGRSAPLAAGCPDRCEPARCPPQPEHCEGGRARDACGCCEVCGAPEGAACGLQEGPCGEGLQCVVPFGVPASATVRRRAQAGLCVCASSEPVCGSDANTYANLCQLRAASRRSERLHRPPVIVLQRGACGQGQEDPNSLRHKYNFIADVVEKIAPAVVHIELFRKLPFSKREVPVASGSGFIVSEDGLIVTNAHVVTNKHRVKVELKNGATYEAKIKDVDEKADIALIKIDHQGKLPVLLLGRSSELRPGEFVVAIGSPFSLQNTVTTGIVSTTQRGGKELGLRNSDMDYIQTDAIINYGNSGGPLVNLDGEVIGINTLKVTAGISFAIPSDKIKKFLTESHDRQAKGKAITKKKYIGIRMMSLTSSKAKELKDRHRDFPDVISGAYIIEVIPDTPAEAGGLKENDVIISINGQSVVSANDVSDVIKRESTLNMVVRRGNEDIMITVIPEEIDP
PAFAH1B2 FP inh: PAFAH1B2 enzyme inhibitors, primary screen, biochemical, fluorescence polarization, human; recombinant PAFAH1B2, FP-rhodamine activity probe; inhibition, % at 3.39 µM; actives 1.2% (n = 340,000); AID 492953, 2010;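 active means inhibition above the mean of all tested compounds plus 3 SD, cut at about 24% in these data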;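 further: 0% = enzyme with DMSO and 100% = wells lacking PAFAH1B2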
PAFAH1B3 FP inh: PAFAH1B3 enzyme inhibitors, primary screen, biochemical, fluorescence polarization, human | recombinant PAFAH1B3, FP-rhodamine probe | inhibition, % at 3.39 µM | actives 0.28% (n = 340,000);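 active means inhibition above the screen-wide average of all tested compounds plus 3 SD, cut at about 25% in these data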;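 further: 0% = enzyme with DMSO only and 100% = wells lacking PAFAH1B3 protein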
mABHD4 FP: ABHD4 inhibitors, primary screen, biochemical, fluorescence polarization, mouse; AID 720543, 2013; actives 0.54% (n = 370,000); inhibition, % at 8.92 µM; purified mABHD4, FP-Rh probe fluorescence polarization; (Lyso)-N-acylphosphatidylethanolamine lipase (Mus musculus), Q8VD66;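 active means inhibition exceeding the mean over every tested compound plus 3 SD, cut at about 30% in these data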;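 further: 0% = plate median of compound wells and 100% = S159A mutant with DMSO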
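System: mouse ABHD4 enzyme, wild type / Medium: HEPES pH 7.0, NaCl, Pluronic buffer / Reagent: FP-Rh activity-based fluorescent probe / Control set: S159A mutant high control, sample median low control / Detection: fluorescence polarization with parallel and perpendicular emission, 525/598 nm / Schedule: 45 min + 60 min at 25 °C / Compound dosing: 8.92 µM, single dose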
pPAFAH FP inh: pPAFAH enzyme inhibitors, primary screen, biochemical, fluorescence polarization, human | recombinant pPAFAH, FP-rhodamine probe fluorescence polarization | inhibition, % at 3.39 µM | actives 1.5% (n = 330,000);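 active means inhibition above the mean inhibition across the screen plus 3 SD, cut at about 25% in these data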;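 further: inhibitors block binding of the rhodamine activity-based probe so polarization drops; 0% = enzyme with DMSO and 100% = wells lacking pPAFAH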
PAFAH2 inh: PAFAH2 enzyme inhibitors, primary screen, biochemical, fluorescence polarization, human | actives 0.99% (n = 340,000) | AID 492956, 2010 | Platelet-activating factor acetylhydrolase 2, cytoplasmic (Homo sapiens), Q99487 | recombinant PAFAH2, FP-rhodamine activity probe | inhibition, % at 3.39 µM;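 active means inhibition above the mean over all tested compounds plus 3 SD, cut at about 30% in these data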;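 further: inhibitors block probe labeling of enzyme so polarization drops; 0% = enzyme with DMSO and 100% = wells lacking PAFAH2 protein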
An asterisk follows results filed as active; . = no result given. Shown are actives, neighbours in structure and some others; about 2.8% of the full set was active somewhere.

SMILES | HTRA1 inhibitor | PAFAH1B2 FP inh | PAFAH1B3 FP inh | mABHD4 FP | pPAFAH FP inh | PAFAH2 inh
Cc1ccc(-c2nnc3n2N=C(c2ccc4ccccc4c2)CS3)cc1 | . | . | . | -1.1 | . | .
Cc1ccc2oc(=O)c(/C=C(\O)c3cccs3)nc2c1 | -0.3 | 4.6 | 4.4 | 25.2 | 4.8 | 9.0
COc1ccc([C@@H]2CC=C(C(=O)O)[C@H](c3cccc(Cl)c3)N2S(=O)(=O)c2ccccc2C)cc1 | -22.2 | 25.9* | 7.1 | -9.3 | 1.6 | 2.5
O=C(NCc1ccccc1)Nc1ccccc1C(=O)N1CCCC1 | . | . | . | -2.0 | . | .
CC(=O)c1cccc(NC(=O)COC(=O)CCNS(=O)(=O)c2ccccc2)c1 | 2.5 | 4.7 | 8.0 | 1.5 | 28.8* | 7.5
CC(C)c1ccc(N2C(=O)/C(=C/N(C)C)SC2=S)cc1 | 6.4 | 14.7 | 12.0 | -134.5 | 29.5* | 11.3
Cc1cc(C)c(NS(=O)(=O)c2c(C(=O)N3CCOCC3)c(C)n(C)c2C)c(C)c1 | 0.0 | -0.1 | 7.5 | -1.2 | 29.2* | 2.0
Cc1cccc(CS(=O)(=O)Cc2ccc(C(=O)NCc3ccco3)o2)c1 | -5.3 | -6.3 | 3.4 | 0.6 | 24.8* | 3.3
Cc1ccc(S(=O)(=O)N2CCCC2c2nc3ccccc3s2)cc1 (stereo not drawn) | 1.7 | 7.3 | 3.5 | -1.0 | 31.2* | 6.9
O=C1N(Cc2ccccc2)c2ccc(Cl)cc2C12OCCO2 | -4.6 | 0.1 | 2.4 | -3.5 | 5.0 | -1.8
CN(Cc1ccccc1)C(=O)COC(=O)COc1ccc(C#N)cc1 | 3.4 | -2.6 | 3.5 | -12.7 | 32.6* | 1.9
C#CCN1CC(N(C)CCOC(=O)c2ccc(C(C)(C)C)cc2)CS1(=O)=O (stereo not drawn) | . | . | . | 6.3 | . | .
Cc1cc(C(=O)OCC(=O)Nc2cccc(S(N)(=O)=O)c2)c(C)o1 | -4.0 | 3.5 | 3.9 | -4.5 | 5.0 | 28.0
c1ccc(-c2cccc3[nH]cc(-c4ccccc4)c23)cc1 | . | . | . | 8.9 | . | .
O=C(NNS(=O)(=O)c1ccc(F)cc1)c1cc(Cl)ccc1O | 3.1 | 26.2* | 8.6 | 5.0 | . | 8.4
COC(=O)C1CN(Cc2cn(Cc3ccccc3)nn2)CCS(=O)(=O)N1Cc1ccccc1 (stereo not drawn) | . | . | . | 6.5 | . | .
COCC(=O)Nc1ccc(S(=O)(=O)Nc2onc(C)c2C)cc1 | -1.5 | . | . | 10.0 | . | .
O=S(=O)(Nc1ccc(O)c2ccccc12)c1cccs1 | 24.4 | 12.9 | 6.0 | 46.4* | 20.5 | 9.9
CC(C)N(C(N)=NC(=O)OCc1ccccc1)C(C)C | . | . | . | -4.2 | . | .
CNC(=O)NC(=O)C(C)OC(=O)c1ccc(Cl)c(S(=O)(=O)Nc2ccc(F)cc2)c1 (stereo not drawn) | -10.7 | -3.7 | -0.4 | -0.3 | 28.9* | -4.3
CC(C)[C@@H]1C(=O)N[C@H](Cc2cn(S(=O)(=O)c3ccccc3)c3ccccc23)C(=O)N1C | . | . | . | 3.2 | . | .
CCC[C@H]1[C@@H](OC(=O)N2CCCC2)CC[C@@]23CCCN2C(=O)CCC[C@@H]13 | . | . | . | -4.7 | . | .
CC(C)(C)C(=O)NCC12C=CC(O1)C1C(=O)N(c3ccccc3)C(=O)C12 (stereo not drawn) | 7.7 | 1.1 | 1.6 | 13.1 | 3.5 | 5.0
Cc1cc2ncn(S(=O)(=O)N3CCCCC3)c2cc1C | -11.5 | 24.8* | 0.8 | 4.4 | 6.1 | -8.2
CCN1C(=O)c2cccc3c(S(=O)(=O)Nc4ccncc4)ccc1c23 | 4.0 | 3.8 | 2.7 | . | 4.2 | 6.8
O=C(Nc1ccc2c(c1)OCO2)OC1CCC12CCC(c1ccccc1)CC2 (stereo not drawn) | . | . | . | -25.8 | . | .
CC1CN(S(=O)(=O)c2cccc(C(=O)OCC(=O)Nc3ccc4c(c3)OCO4)c2)CC(C)O1 (stereo not drawn) | -5.7 | -0.3 | 1.3 | -7.0 | 11.3 | 67.1*
Cc1cccc(OCCNS(=O)(=O)c2ccc(Cl)cc2)c1 | -18.5 | 24.2* | -2.8 | -5.1 | 5.9 | 3.0
CCC(NC(=S)NCc1ccc(F)cc1)c1ccc(C(C)C)cc1 (stereo not drawn) | -31.7 | 28.9* | -9.0 | -27.5 | -4.6 | -7.1
O=C(COC(=O)c1ccc2c(c1)C(=O)N(CCc1ccccc1)C2=O)Nc1ccc(OC(F)F)cc1 | 0.8 | 5.1 | 7.4 | 1.4 | 25.4* | -4.2
